Assay results published in ChEMBL document CHEMBL1148335, “Design and synthesis of potent inhibitors of the malaria aspartyl proteases plasmepsin I and II. Use of solid-phase synthesis to explore novel statine motifs” (J Med Chem, 2004).

Experiments:
Plasmepsin I = Plasmepsin I (Plasmodium falciparum, UniProt P39898); assay: In vitro inhibition of aspartic protease plasmepsin-1 (Plm) of Plasmodium falciparum.
Summary of the method: (§1)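 Fluorogenic DABCYL-Glu-Arg-Nle-Phe-Leu-Ser-Phe-Pro-EDANS substrate at 3 µM in 100 mM sodium acetate pH 4.5, 10% glycerol, 0.01% Tween 20. Inhibitors were serially diluted in DMSO and added just before substrate, at 1% final DMSO. Fluorescence increase was read over a linear 10 min. IC50 came from a competitive Langmuir fit, and Ki = IC50/(1+[S]/Km), with Km from Michaelis-Menten.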

Plasmodium falciparum [1] = assay: Growth inhibition of Plasmodium falciparum infected human erythrocytes at 5 uM; assay type: functional
Summary of the method: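 P. falciparum clone 3D7 was used as a highly synchronous early-trophozoite culture at ~1% haematocrit and 1% parasitaemia, with [3H]hypoxanthine at 10 µCi/ml. Compound was added at 1–5 µM final, with DMSO at most 1% v/v. Cultures grew 37 °C, 30 h, to schizonts, then were harvested onto filters for β-counting. Radioactivity was expressed relative to DMSO-only wells, from four independent experiments.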

Plasmepsin II = Plasmepsin II (Plasmodium falciparum, UniProt P46925); assay: In vitro inhibition of aspartic protease plasmepsin (Plm) II of Plasmodium falciparum; summary of the method: as §1
Chain of Plasmepsin II (P46925 whole entry): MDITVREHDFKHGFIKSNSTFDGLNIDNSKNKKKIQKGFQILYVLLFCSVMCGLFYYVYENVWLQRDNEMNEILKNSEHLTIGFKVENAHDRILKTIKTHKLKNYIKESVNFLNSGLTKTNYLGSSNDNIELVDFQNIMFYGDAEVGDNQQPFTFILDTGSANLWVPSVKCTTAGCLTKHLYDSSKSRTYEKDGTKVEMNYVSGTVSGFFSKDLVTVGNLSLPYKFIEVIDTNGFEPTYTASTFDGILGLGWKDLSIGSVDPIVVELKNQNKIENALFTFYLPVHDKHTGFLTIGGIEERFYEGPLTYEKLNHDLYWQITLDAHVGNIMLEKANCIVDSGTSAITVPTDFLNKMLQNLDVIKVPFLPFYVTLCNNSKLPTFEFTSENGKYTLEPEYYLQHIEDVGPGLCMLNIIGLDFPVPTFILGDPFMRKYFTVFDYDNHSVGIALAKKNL

Cathepsin D = Cathepsin D (Homo sapiens, UniProt P07339); assay: In vitro inhibition of human liver cathepsin D.; summary of the method: as §1
Chain of Cathepsin D (P07339 65-162 limits assumed): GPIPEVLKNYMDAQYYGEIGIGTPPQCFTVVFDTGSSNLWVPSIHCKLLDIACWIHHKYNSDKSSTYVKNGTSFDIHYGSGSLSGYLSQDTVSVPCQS
Chain of Cathepsin D (P07339 169-412 limits assumed): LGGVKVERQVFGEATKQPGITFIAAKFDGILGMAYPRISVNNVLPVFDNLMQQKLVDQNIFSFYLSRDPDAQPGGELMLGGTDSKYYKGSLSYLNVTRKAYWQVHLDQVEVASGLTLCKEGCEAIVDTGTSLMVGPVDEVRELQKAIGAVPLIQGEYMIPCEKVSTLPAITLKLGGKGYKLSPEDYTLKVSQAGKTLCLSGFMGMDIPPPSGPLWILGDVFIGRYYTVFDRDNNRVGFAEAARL

Plasmodium falciparum [2] = assay: Growth inhibition of Plasmodium falciparum infected human erythrocytes at 20 uM; assay type: functional

Chain of Plasmepsin I (P39898 whole entry): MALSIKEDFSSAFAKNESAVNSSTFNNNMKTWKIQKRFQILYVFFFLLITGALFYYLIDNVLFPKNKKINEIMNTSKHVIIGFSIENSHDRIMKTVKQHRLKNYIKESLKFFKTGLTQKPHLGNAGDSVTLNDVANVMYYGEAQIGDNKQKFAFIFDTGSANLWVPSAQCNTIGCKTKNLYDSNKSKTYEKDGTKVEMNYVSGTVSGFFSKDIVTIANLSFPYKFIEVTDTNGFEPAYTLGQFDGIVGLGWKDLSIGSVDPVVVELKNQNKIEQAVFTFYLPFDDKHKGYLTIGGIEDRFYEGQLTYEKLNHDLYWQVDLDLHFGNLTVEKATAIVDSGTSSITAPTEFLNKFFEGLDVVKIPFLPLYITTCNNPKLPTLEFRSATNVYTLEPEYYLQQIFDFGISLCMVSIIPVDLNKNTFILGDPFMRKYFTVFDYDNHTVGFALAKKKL

Row | Compound | Ki (Plasmepsin I) | inhibition at 5 µM (Plasmodium falciparum [1]) | Ki (Plasmepsin II) | Ki (Cathepsin D) | inhibition at 20 µM (Plasmodium falciparum [2])
1 | CC(C)C[C@H](NC(=O)[C@H](C)NC(=O)C[C@H](O)[C@H](COCc1ccccc1)NC(=O)[C@@H](NC(=O)c1ccccn1)C(C)C)C(N)=O | 5.4 nM | 37% | 11 nM | 41 nM | 
2 | CC(C)[C@H](NC(=O)c1ccccn1)C(=O)N[C@@H](COCc1ccc(Br)cc1)[C@@H](O)CC(=O)NCCNc1ccccc1 | 8.9 nM | 25% | 74 nM | 265 nM | 
3 | COc1cccc(CCNC(=O)C[C@H](O)[C@H](COCc2ccc(Br)cc2)NC(=O)c2c(F)cc(F)cc2F)c1 | 619 nM |  | 390 nM | > 5900 nM | 
4 | CC(C)[C@H](NC(=O)c1ccccn1)C(=O)N[C@@H](COCc1ccc(Br)cc1)[C@@H](O)CC(=O)NCc1ccccc1 | 3.9 nM |  | 41 nM | 586 nM | 
5 | CC(C)[C@H](NC(=O)c1ccccn1)C(=O)N[C@@H](COCc1ccc(Br)cc1)[C@@H](O)CC(=O)NC1CCCCC1 | 4.1 nM | 21% | 25 nM | 217 nM | 
6 | CC(C)C[C@H](NC(=O)[C@H](C)NC(=O)C[C@H](O)[C@H](COCc1ccc(Br)cc1)NC(=O)C(c1ccccc1)c1ccccc1)C(N)=O | 57 nM | 10% | 139 nM | 52 nM | 
7 | CC(C)C[C@H](NC(=O)[C@H](C)NC(=O)C[C@H](O)[C@H](COCc1ccc(Br)cc1)NC(=O)[C@H](NC(=O)c1ccccn1)C(C)C)C(N)=O | 6.4 nM | 50% | 15 nM | 41 nM | 
8 | CC(C)C[C@H](NC(=O)[C@H](C)NC(=O)C[C@H](O)[C@H](COCc1ccc(Br)cc1)NC(=O)c1c(F)cc(F)cc1F)C(N)=O | 3.4 nM |  | 10 nM | > 4000 nM | 
9 | COCCCNC(=O)C[C@H](O)[C@H](COCc1ccc(Br)cc1)NC(=O)[C@@H](NC(=O)c1ccccn1)C(C)C | 49 nM |  | 248 nM | > 4000 nM | 
10 | CC(C)C[C@H](NC(=O)[C@H](C)NC(=O)C[C@H](O)[C@H](COCc1ccc(Br)cc1)NC(=O)[C@@H](NC(=O)c1ccccn1)C(C)C)C(N)=O | 0.5 nM |  | 2.2 nM | 4.9 nM | 
11 | CC(C)C[C@H](NC(=O)[C@H](C)NC(=O)C[C@H](O)[C@H](COCc1ccc(Br)cc1)NC(=O)CC(c1ccccc1)c1ccccc1)C(N)=O | 40 nM |  | 284 nM | 100 nM | 
12 | CC(C)C[C@H](NC(=O)[C@H](C)NC(=O)C[C@H](O)[C@H](CCc1ccccc1)NC(=O)[C@@H](NC(=O)c1ccccn1)C(C)C)C(N)=O | 27 nM | 41% | 46 nM | 980 nM | 
13 | O=C(C[C@H](O)[C@H](COCc1ccc(Br)cc1)NC(=O)c1c(F)cc(F)cc1F)NC1CCCCC1 | 822 nM |  | 230 nM | > 5900 nM | 
14 | CCCCNC(=O)C[C@H](O)[C@H](COCc1ccc(Br)cc1)NC(=O)[C@@H](NC(=O)c1ccccn1)C(C)C | 8.1 nM |  | 68 nM | 473 nM | 
15 | CC(C)[C@H](NC(=O)c1ccccn1)C(=O)N[C@@H](COCc1ccc(Br)cc1)[C@@H](O)CC(=O)NCc1ccc(C#N)cc1 | 53 nM |  | 256 nM | 623 nM | 
16 | CC(C)C[C@H](NC(=O)[C@H](C)NC(=O)C[C@H](O)[C@H](COCc1ccc(Br)cc1)NC(=O)c1ccc2c(c1)OCO2)C(N)=O | 29 nM |  | 131 nM | > 5900 nM | 
17 | CC(C)C[C@H](NC(=O)[C@H](C)NC(=O)C[C@H](O)[C@H](Cc1ccccc1)NC(=O)[C@@H](NC(=O)c1ccccn1)C(C)C)C(N)=O |  |  |  |  | 54%
18 | CC(C)C[C@H](NC(=O)[C@H](C)NC(=O)C[C@H](O)[C@H](COCc1ccc(Br)cc1)NC(=O)c1ccc(Cl)c(Cl)c1)C(N)=O | 32 nM |  | 91 nM | 1810 nM | 
19 | CC(C)[C@H](NC(=O)c1ccccn1)C(=O)N[C@@H](COCc1ccc(Br)cc1)[C@@H](O)CC(=O)NCCCc1ccccc1 | 5.4 nM |  | 30 nM | 459 nM | 
20 | CC(C)C[C@H](NC(=O)[C@H](C)NC(=O)C[C@H](O)[C@H](COCc1ccc(Br)cc1)NC(=O)[C@@H]1Cc2ccccc2N1)C(N)=O | 59 nM | 16% | 144 nM | 322 nM | 
21 | CC(C)C[C@H](NC(=O)[C@H](C)NC(=O)C[C@H](O)[C@H](COCc1ccc(Br)cc1)NC(=O)Cc1cccs1)C(N)=O | 24 nM |  | 348 nM | 35 nM | 
22 | COc1cccc(CCNC(=O)C[C@H](O)[C@H](COCc2ccc(Br)cc2)NC(=O)[C@@H](NC(=O)c2ccccn2)C(C)C)c1 | 6.7 nM | 25% | 29 nM | 140 nM | 
